# Assay results published in ChEMBL document CHEMBL1781992, “A novel monocarbonyl analogue of curcumin, (1E,4E)-1,5-bis(2,3-dimethoxyphenyl)penta-1,4-dien-3-one, induced cancer cell H460 apoptosis via activation of endoplasmic reticulum stress signaling pathway” (J Med Chem, 2011).
# pIC50: −log10 of the molar value. Activity calls are given as the source filed them. The rule behind the calls is not given here.
# What was measured:
# NCI-H460 [1] = assay: Antitumor activity against human NCI-H460 cells xenografted in nude Balb/cA mouse assessed as decrease in tumor volume at 50 mg/kg, ip qd for 20 days measured on day 22 relative to control; type: functional; set-up: scale not given: the % may be the effect or the level left; details: route intraperitoneal
# Outline: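 BALB/cA nu/nu female athymic mice bearing sc right-flank xenografts (3 × 10^6 H460 cells in PBS); once-daily ip dosing began on day 10, when tumors reached 100–300 mm3. Water-soluble liposome preparation in PBS at 10 or 50 mg/kg; controls received liposome vehicle in PBS. Volume = lw²/2; T/C read on day 22. Seven mice per group, mean ± SD; Student's t test.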
# Mus musculus [2] = assay: Toxicity in ICR mouse assessed as mortality at 400 to 800 mg/kg; type: organism-based; set-up: dose 400-800 mg/kg; details: in vivo
# Mus musculus [3] = assay: Toxicity in ICR mouse assessed as body weight change at 400 to 800 mg/kg; type: organism-based; set-up: dose 400-800 mg/kg; details: in vivo
# Mus musculus [4] = assay: Toxicity in ICR mouse assessed as organ weight change at 400 to 800 mg/kg; type: organism-based; set-up: dose 400-800 mg/kg; details: in vivo
# NCI-H460 [5] = assay: Induction of apoptosis in human NCI-H460 cells at 20 uM after 6 hrs by flow cytometric analysis; type: functional
# Outline: (§1)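 H460 cells plated for 6 h, then treated with 5, 10 or 20 μM. Cells washed, trypsin-EDTA detached and resuspended in PBS, then stained with annexin V and propidium iodide plus RNase and 0.1% Triton X-100 for 30 min at 37 °C before flow cytometry. Figure legend gives 6 h incubation.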
# NCI-H460 [6] = assay: Cytotoxicity against human NCI-H460 cells transfected with lentivirus carrying CHOP siRNA assessed as reduction of cell viability at 10 uM after 24 hrs by CellTiter-Glo analysis; type: functional, cell-based
# Outline: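 H460 cells infected with lentivirus carrying CHOP siRNA or nonspecific siRNA; 48 h later treated with 10 μM for 24 h. Survival measured with CellTiter-Glo as percent of nontransfected DMSO-treated cells.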
# NCI-H460 [7] = assay: Induction of GRP78 mRNA expression in human NCI-H460 cells after 1 hrs by real time quantitative PCR analysis; type: functional, cell-based
# Outline: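 H460 cells treated across a concentration range for 1 h. GRP78 mRNA quantified by RT-qPCR, normalized to β-actin and expressed as percent of vehicle.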
# NCI-H460 [8] = assay: Cytotoxicity against human NCI-H460 cells after 72 hrs by MTT assay; type: functional, cell-based; details: NCI-H460, 72 h
# Outline: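 H460 cells grown in RPMI 1640 with 5% FBS at 37 °C, 10% CO2, treated 24 h after seeding. Compounds in DMSO diluted into medium at final 100, 33.3, 11.1 and 3.7 μg/mL for 72 h. MTT (5 mg/mL in 0.9% NaCl) added for 3 h, formazan dissolved in DMSO and read at 570 nm; IC50 derived.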
# NCI-H460 [9] = assay: Induction of CHOP expression in human NCI-H460 cells at 15 to 20 uM after 24 hrs by Western blot analysis; type: functional, cell-based
# Outline: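 H460 cells treated for 24 h at the indicated concentrations; whole-cell lysates probed for CHOP by Western blot, with actin as loading control.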
# NCI-H460 [10] = assay: Induction of CHOP mRNA expression in human NCI-H460 cells after 6 hrs by real time quantitative PCR analysis; type: functional, cell-based
# Outline: (§2)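 H460 cells exposed to a concentration range for 6 or 12 h. CHOP mRNA measured by RT-PCR/qPCR and normalized to β-actin.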
# NCI-H460 [11] = assay: Induction of CHOP mRNA expression in human NCI-H460 cells after 12 hrs by real time quantitative PCR analysis; type: functional, cell-based; outline: as §2
# NCI-H460 [12] = assay: Induction of CHOP protein expression in human NCI-H460 cells at 20 uM after 12 hrs by Western blot analysis; type: functional, cell-based
# Outline: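 H460 cells treated for 6–24 h, or across a range of concentrations. CHOP protein measured by Western blot, densitometry expressed as percent of control; Student's t test.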
# [13] = target: Transcription factor Jun (Homo sapiens) (UniProt P05412); assay: Induction of c-Jun phosphorylation in human NCI-H460 cells at 20 uM after 3 hrs by Western blot analysis; type: cell-based
# Outline: (§3)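 H460 cells cultured in RPMI 1640 with 5% heat-inactivated FBS at 37 C, 10% CO2; exposed to 20 μM for a time course. Lysed at 0 C in Tris-HCl pH 7.4 buffer with NP40, SDS, and protease/phosphatase inhibitors. Phospho-c-Jun detected by Western blot with chemiluminescence, actin as loading control; band density quantified.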
# [14] = target: Transcription factor Jun (Homo sapiens) (UniProt P05412); assay: Induction of c-Jun phosphorylation in human NCI-H460 cells at 20 uM after 12 hrs by Western blot analysis; type: cell-based; outline: as §3
# NCI-H460 [15] = assay: Increase in p53 expression in human NCI-H460 cells after 1 to 12 hrs by Western blot analysis; type: functional, cell-based
# Outline: (§4)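 H460 cells exposed to 20 μM for varying times, or to a range of concentrations for 12 h. Lysates made in Tris-HCl pH 7.4/NaCl/NP40/SDS buffer with protease and phosphatase inhibitors, then probed for p53 by Western blot with chemiluminescent detection; bands quantified by densitometry.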
# NCI-H460 [16] = assay: Increase in p53 expression in human NCI-H460 cells at 20 uM by Western blot analysis; type: functional, cell-based; details: TDE = time-dependent effect; outline: as §4
# NCI-H460 [17] = assay: Induction of apoptosis in human NCI-H460 cells assessed as activation of caspase 3 activity at 20 uM after 24 hrs by Western blot analysis; type: functional, cell-based
# NCI-H460 [18] = assay: Cytotoxicity against human NCI-H460 cells assessed as reduction of cell viability at 5 to 20 uM after 24 hrs by CellTiter-Glo analysis; type: functional, cell-based
# Outline: (§5)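 H460 cells (5 × 10^3/well) seeded overnight, then given fresh medium containing compound from DMSO stock (final 5, 10, 20 μM; 2.5–30 μM in the figure) for 24 h. Viability measured with CellTiter-Glo and expressed as percent of vehicle-treated cells; Student's t test.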
# NCI-H460 [19] = assay: Cytotoxicity against human NCI-H460 cells assessed as reduction of cell survival after 24 hrs by CellTiter-Glo analysis; type: functional, cell-based; outline: as §5
# NCI-H460 [20] = assay: Induction of apoptosis in human NCI-H460 cells after 6 hrs by Flow cytometric analysis; type: functional, cell-based; outline: as §1
# NCI-H460 [21] = assay: Induction of apoptosis in human NCI-H460 cells assessed as viable cells at 5 uM after 6 hrs by annexinV-propidium iodide staining based flow cytometric analysis relative to control; type: functional; details: NCI-H460, 6 h, read-out: Activity; outline: as §1
# NCI-H460 [22] = assay: Induction of apoptosis in human NCI-H460 cells assessed as late apoptotic cells at 5 uM after 6 hrs by annexinV-propidium iodide staining based flow cytometric analysis relative to control; type: functional; outline: as §1
# NCI-H460 [23] = assay: Induction of apoptosis in human NCI-H460 cells assessed as late apoptotic cells at 10 uM after 6 hrs by annexinV-propidium iodide staining based flow cytometric analysis relative to control; type: functional; outline: as §1
# NCI-H460 [24] = assay: Induction of apoptosis in human NCI-H460 cells assessed as non-viable necrotic cells at 10 uM after 6 hrs by annexinV-propidium iodide staining based flow cytometric analysis relative to control; type: functional; outline: as §1
# NCI-H460 [25] = assay: Induction of apoptosis in human NCI-H460 cells assessed as early apoptotic cells at 20 uM after 6 hrs by annexinV-propidium iodide staining based flow cytometric analysis relative to control; type: functional; outline: as §1
# NCI-H460 [26] = assay: Induction of XBP-1 protein level in human NCI-H460 cells at 20 uM after 6 hrs by Western blot analysis
# Chain of Transcription factor Jun (Homo sapiens) (P05412 whole entry): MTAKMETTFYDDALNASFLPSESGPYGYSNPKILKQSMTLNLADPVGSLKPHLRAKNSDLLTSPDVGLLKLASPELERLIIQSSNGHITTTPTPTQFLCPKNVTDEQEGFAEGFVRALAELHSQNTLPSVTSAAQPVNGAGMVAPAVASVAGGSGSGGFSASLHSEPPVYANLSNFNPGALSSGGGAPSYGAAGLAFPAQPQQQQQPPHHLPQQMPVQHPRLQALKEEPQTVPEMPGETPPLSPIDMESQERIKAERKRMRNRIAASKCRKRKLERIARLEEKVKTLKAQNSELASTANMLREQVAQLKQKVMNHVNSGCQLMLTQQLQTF
compound,measurement,setting,value
COc1cccc(/C=C/C(=O)/C=C/c2cccc(OC)c2OC)c1OC,Activity,NCI-H460 [1],46.5%
same,Activity,Mus musculus [2],Non-toxic
same,Activity,Mus musculus [3],Non-toxic
same,Activity,Mus musculus [4],Non-toxic
same,Activity,NCI-H460 [5],29.63%
same,Activity,NCI-H460 [6],inactive
same,Activity,NCI-H460 [7],Active
same,pIC50,NCI-H460 [8],5.17
same,Activity,NCI-H460 [9],Active
same,Activity,NCI-H460 [10],Dose-dependent effect
same,Activity,NCI-H460 [11],Dose-dependent effect
same,Activity,NCI-H460 [12],Active
same,Activity,[13],Active
same,Activity,[14],Active
same,Activity,NCI-H460 [15],Dose-dependent effect
same,Activity,NCI-H460 [16],tde
same,Activity,NCI-H460 [17],Active
same,Activity,NCI-H460 [18],Active
same,Activity,NCI-H460 [19],Dose-dependent effect
same,Activity,NCI-H460 [20],Dose-dependent effect
same,viability at 5 µM,NCI-H460 [21],89.4%
same,Activity,NCI-H460 [22],2.62%
same,Activity,NCI-H460 [23],3.3%
same,Activity,NCI-H460 [24],1.49%
same,Activity,NCI-H460 [25],29.68%
same,Activity,NCI-H460 [26],Active
